Results published in ChEMBL document CHEMBL1153439, “Design, synthesis, antimicrobial activity and molecular modeling studies of novel benzofuroxan derivatives against Staphylococcus aureus” (2009).
Values after ≈ are worked out from the molar mass of the structure shown.

Assays:
Format in all cases: functional
Staphylococcus aureus [1] = test: Antibacterial activity against Staphylococcus aureus ATCC 25923 after 18 hrs by phase 1 broth microdilution method; settings: ATCC 25923, 18 h
Outline: (§1)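 Phase I: twofold serial dilutions in Tryptic Soy Broth, 96-well plates, concentrations […]. Stocks in DMSO/TSB 1:10 v/v, with final DMSO 5.0–0.01%. Inoculum was set to 0.5 McFarland, then diluted in saline and TSB. Plates ran 18 h at 35 °C. MIC is the lowest concentration without visible growth, in triplicate. Sterility was read at 24 and 48 h. Ampicillin, chloramphenicol and vancomycin were controls.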

Staphylococcus aureus [2] = test: Antibacterial activity against Staphylococcus aureus ATCC 25923 after 18 hrs by phase 2 broth microdilution method; settings: ATCC 25923, 18 h
Outline: (§2)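 Phase II narrowed the phase I MIC in Tryptic Soy Broth. Stock was made at twice the phase I MIC, then diluted 10% stepwise with TSB through column 11. Final DMSO was 2.5–1.0%. Positive growth control wells received TSB. Inoculum was prepared as in phase I and plates were incubated 18 h at 35 °C.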

Staphylococcus aureus [3] = test: Antibacterial activity against multidrug-resistant Staphylococcus aureus 3SP/R33 after 18 hrs by phase 1 broth microdilution method; outline: as §1
Staphylococcus aureus [4] = test: Antibacterial activity against multidrug-resistant Staphylococcus aureus 3SP/R33 after 18 hrs by phase 2 broth microdilution method; outline: as §2
Staphylococcus aureus [5] = test: Antibacterial activity against multidrug-resistant vancomycin-intermediate Staphylococcus aureus VISA3 after 18 hrs phase 1 by broth microdilution method; outline: as §1
Staphylococcus aureus [6] = test: Antibacterial activity against multidrug-resistant vancomycin-intermediate Staphylococcus aureus VISA3 after 18 hrs phase 2 by broth microdilution method; outline: as §2
Staphylococcus aureus [7] = test: Antibacterial activity against Staphylococcus aureus ATCC 25923 after 18 hrs by broth microdilution method; settings: ATCC 25923, 18 h
Outline: (§3)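 Broth microdilution in Tryptic Soy Broth in 96-well plates, with DMSO as solvent at no more than 5% of the total. Inoculum was set to 0.5 McFarland and diluted in saline and TSB. Plates were incubated 18 h at 35 °C. MIC is the lowest concentration without visible growth. The MIC was determined in two phases, the second narrowing the first.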

Staphylococcus aureus [8] = test: Antibacterial activity against multidrug-resistant Staphylococcus aureus 3SP/R33 after 18 hrs by broth microdilution method; outline: as §3
Staphylococcus aureus [9] = test: Antibacterial activity against multidrug-resistant vancomycin-intermediate Staphylococcus aureus VISA3 after 18 hrs by broth microdilution method; outline: as §3

SMILES	MIC (Staphylococcus aureus [1]) [mg/L]	MIC (Staphylococcus aureus [2]) [mg/L]	MIC (Staphylococcus aureus [3]) [mg/L]	MIC (Staphylococcus aureus [4]) [mg/L]	MIC (Staphylococcus aureus [5]) [mg/L]	MIC (Staphylococcus aureus [6]) [mg/L]	MIC (Staphylococcus aureus [7]) [mg/L]	MIC (Staphylococcus aureus [8]) [mg/L]	MIC (Staphylococcus aureus [9]) [mg/L]
Cc1ccc(C(=O)N/N=C/c2ccc3c(c2)no[n+]3[O-])cc1	20 (≈ 67.5 µM)	21 (≈ 70.9 µM)	20 (≈ 67.5 µM)	21 (≈ 70.9 µM)	20 (≈ 67.5 µM)	21 (≈ 70.9 µM)			
O=C(N/N=C/c1ccc2c(c1)no[n+]2[O-])c1ccc(Br)cc1	10 (≈ 27.7 µM)	18 (≈ 49.8 µM)	10 (≈ 27.7 µM)	18 (≈ 49.8 µM)	10 (≈ 27.7 µM)	18 (≈ 49.8 µM)			
O=C(N/N=C/c1ccc2c(c1)no[n+]2[O-])c1ccc(Cl)cc1	10 (≈ 31.6 µM)	15.3 (≈ 48.3 µM)	10 (≈ 31.6 µM)	15.3 (≈ 48.3 µM)	10 (≈ 31.6 µM)	15.3 (≈ 48.3 µM)			
CC(=O)c1ccc(C(=O)N/N=C/c2ccc3c(c2)no[n+]3[O-])cc1	20 (≈ 61.7 µM)	21.2 (≈ 65.4 µM)	20 (≈ 61.7 µM)	21.2 (≈ 65.4 µM)	20 (≈ 61.7 µM)	21.2 (≈ 65.4 µM)			
O=C(N/N=C/c1ccc2c(c1)no[n+]2[O-])c1ccccc1	10 (≈ 35.4 µM)	16.2 (≈ 57.4 µM)	10 (≈ 35.4 µM)	16.2 (≈ 57.4 µM)	10 (≈ 35.4 µM)	16.2 (≈ 57.4 µM)			
Nc1ccc(C(=O)N/N=C/c2ccc3c(c2)no[n+]3[O-])cc1	10 (≈ 33.6 µM)	15.3 (≈ 51.5 µM)	10 (≈ 33.6 µM)	15.3 (≈ 51.5 µM)	10 (≈ 33.6 µM)	15.3 (≈ 51.5 µM)			
N#Cc1ccc(C(=O)N/N=C/c2ccc3c(c2)no[n+]3[O-])cc1	20 (≈ 65.1 µM)	26.2 (≈ 85.3 µM)	20 (≈ 65.1 µM)	26.2 (≈ 85.3 µM)	20 (≈ 65.1 µM)	26.2 (≈ 85.3 µM)			
O=C(N/N=C/c1ccc2c(c1)no[n+]2[O-])c1ccc(O)cc1	20 (≈ 67.1 µM)	26.2 (≈ 87.8 µM)	20 (≈ 67.1 µM)	26.2 (≈ 87.8 µM)	20 (≈ 67.1 µM)	26.2 (≈ 87.8 µM)			
O=C(N/N=C/c1ccc2c(c1)no[n+]2[O-])c1ccc(F)cc1	10 (≈ 33.3 µM)	14.6 (≈ 48.6 µM)	10 (≈ 33.3 µM)	14.6 (≈ 48.6 µM)	10 (≈ 33.3 µM)	14.6 (≈ 48.6 µM)			
O=C(N/N=C/c1ccc2c(c1)no[n+]2[O-])c1ccc(I)cc1	20 (≈ 49 µM)	23.6 (≈ 57.8 µM)	20 (≈ 49 µM)	23.6 (≈ 57.8 µM)	20 (≈ 49 µM)	23.6 (≈ 57.8 µM)			
O=C(N/N=C/c1ccc2c(c1)no[n+]2[O-])c1ccc(C(F)(F)F)cc1	10 (≈ 28.6 µM)	13.1 (≈ 37.4 µM)	10 (≈ 28.6 µM)	13.1 (≈ 37.4 µM)	10 (≈ 28.6 µM)	13.1 (≈ 37.4 µM)			
COc1ccc(C(=O)N/N=C/c2ccc3c(c2)no[n+]3[O-])cc1	10 (≈ 32 µM)	16.2 (≈ 51.9 µM)	10 (≈ 32 µM)	16.2 (≈ 51.9 µM)	10 (≈ 32 µM)	16.2 (≈ 51.9 µM)			
CN(C)c1ccc(C(=O)N/N=C/c2ccc3c(c2)no[n+]3[O-])cc1	> 80		> 80		> 80				
NS(=O)(=O)c1ccc(C(=O)N/N=C/c2ccc3c(c2)no[n+]3[O-])cc1	> 80		> 80		> 80				
CC1(C)S[C@@H]2[C@H](NC(=O)[C@H](N)c3ccccc3)C(=O)N2[C@H]1C(=O)O [AMPICILLIN]							0.1 (≈ 0.286 µM)		
O=C(N[C@H](CO)[C@H](O)c1ccc([N+](=O)[O-])cc1)C(Cl)Cl [CHLORAMPHENICOL]							2 (≈ 6.19 µM)	32 (≈ 99 µM)	32 (≈ 99 µM)
